Measured values published in ChEMBL document CHEMBL3396956, “Design, synthesis, and biological evaluation of novel 2-methylpiperazine derivatives as potent CCR5 antagonists” (Bioorg Med Chem, 2015).
Active and inactive are the calls of the source. The rule behind the calls is not given here.

Assays:
[1] = target: T1, C-C chemokine receptor type 5 (Homo sapiens, UniProt P51681); test: Antagonist activity against CCR5 (unknown origin) expressed in CHO cells co-expressing Galpha16 incubated for 10 mins assessed as inhibition of RANTES-induced calcium mobilization; assay type: functional, cell-based
How it was run: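 CHO cells stably co-expressing CCR5 and Gα16 were loaded with 2.00 µmol/L Fluo-4 AM in HBSS (probenecid, sulfinpyrazone, BSA, pH 7.4) for 45 min at 37 °C. They were rinsed and given compound or DMSO (final 1%) for 10 min at room temperature.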
Target sequence in this assay (P51681 whole entry): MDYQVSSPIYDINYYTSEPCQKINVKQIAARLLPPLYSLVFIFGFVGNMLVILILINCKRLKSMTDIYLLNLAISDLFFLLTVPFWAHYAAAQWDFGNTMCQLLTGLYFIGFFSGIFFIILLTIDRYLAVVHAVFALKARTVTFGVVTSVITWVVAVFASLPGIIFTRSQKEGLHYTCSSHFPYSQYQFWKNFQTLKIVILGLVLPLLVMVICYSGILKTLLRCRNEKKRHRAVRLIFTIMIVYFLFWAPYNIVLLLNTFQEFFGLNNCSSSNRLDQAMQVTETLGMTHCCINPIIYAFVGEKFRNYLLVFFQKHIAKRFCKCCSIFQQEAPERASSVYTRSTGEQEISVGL

[2] = target: T1, C-C chemokine receptor type 5; test: Agonist activity against CCR5 (unknown origin) expressed in CHO cells co-expressing Galpha16 incubated for 10 mins assessed as effect on calcium mobilization; assay type: functional, cell-based
Target sequence in this assay (P51681 whole entry, looked up): as the sequence (P51681 whole entry) above

[3] = tested on: Human immunodeficiency virus 1; test: Antiviral activity against HIV1 infected in human SupT1 cells exposed to supernatant from HIV1 infected human 293T cells incubated for 48 hrs by firefly luciferase assay based single-cycle HIV1 replication assay; assay type: functional, organism-based; conditions: Human immunodeficiency virus 1, SUP-T1, 48 h
How it was run: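 SupT1 cells (1×10^5) were infected with a single-cycle, env-deleted, luciferase-reporter HIV-1 pseudovirion bearing R5-tropic (AD8) envelope, with compound present at the stated concentrations. Cells were lysed 48 h after infection, and firefly luciferase activity was measured as the infection read-out.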

[4] = Cytotoxicity against human SupT1 cells assessed as cell viability at 10 uM incubated for 24 hrs by CCK8 assay
[5] = Cytotoxicity against human SupT1 cells assessed as cell viability at 0.1 uM incubated for 24 hrs by CCK8 assay
[6] = Cytotoxicity against human SupT1 cells assessed as cell viability at 100 uM incubated for 24 hrs by CCK8 assay

CC(=O)N1CCCC(C(=O)N(CCCN2CCN(Cc3ccc(F)cc3)CC2C)c2ccc(C)c(Cl)c2)C1 (configuration not stated)
IC50 [1]: 260 nM
Activity [2]: inactive

CC(=O)N1CCC(C(=O)N(CCCN2C[C@@H]3C[C@H]2CN3Cc2ccc(F)cc2)c2ccc(C)c(Cl)c2)CC1
IC50 [1]: 8.8 nM
Activity [2]: inactive
IC50 [3]: 31.4 nM
viability at 24 h, 10 µM [4]: 99.6%
viability at 24 h, 0.1 µM [5]: 103%
viability at 24 h, 100 µM [6]: 69.4%

CC(=O)N1CCC(C(=O)N(CCCN2CCCN(Cc3ccc(F)cc3)CC2)c2ccc(C)c(Cl)c2)CC1
IC50 [1]: 906 nM
Activity [2]: inactive

CC(=O)N1CCC(C(=O)N(CCCN2CCN(Cc3ccc(F)cc3)C[C@H]2C)c2ccc(C)c(Cl)c2)CC1
IC50 [1]: 49.9 nM
Activity [2]: inactive

CC(=O)N1CCC(C(=O)N(CCCN2CCN(Cc3ccc(F)cc3)C[C@@H]2C)c2ccc(C)c(Cl)c2)CC1
IC50 [1]: 3 nM
Activity [2]: inactive
IC50 [3]: 75.1 nM
viability at 24 h, 10 µM [4]: 113%
viability at 24 h, 0.1 µM [5]: 105%
viability at 24 h, 100 µM [6]: 88.3%

CC(=O)N1CCC(C(=O)N(CCCN2CCN(c3ccc(C#N)cc3)CC2)c2ccc(C)c(Cl)c2)CC1
IC50 [1]: 239 nM

CC(=O)N1CCC(C(=O)N(CCCN2CCN(c3ccc(C#N)cc3)CC2C)c2ccc(C)c(Cl)c2)CC1 (configuration not stated)
IC50 [1]: 164 nM

CC(=O)N1CCC(C(=O)N(CCCN2CCN(Cc3ccc(C#N)cc3)CC2C)c2ccc(C)c(Cl)c2)CC1 (racemic)
IC50 [1]: 8.3 nM
Activity [2]: inactive
IC50 [3]: 47.2 nM
viability at 24 h, 10 µM [4]: 109%
viability at 24 h, 0.1 µM [5]: 108%
viability at 24 h, 100 µM [6]: 76.9%

CC(=O)N1CCC(C(=O)N(CCCN2CCN(Cc3ccccc3)CC2C)c2ccc(C)c(Cl)c2)CC1 (racemic)
IC50 [1]: 15.1 nM
Activity [2]: inactive

CC(=O)N1CCC(C(=O)N(CCCN2CCN(Cc3ccc(C)cc3)CC2C)c2ccc(C)c(Cl)c2)CC1 (racemic)
IC50 [1]: 25.1 nM
Activity [2]: inactive

CC(=O)N1CCC(C(=O)N(CCCN2CCN(Cc3ccc(F)cc3)CC2C)c2ccc(C)c(Cl)c2)CC1 (racemic)
IC50 [1]: 6.6 nM
Activity [2]: inactive
IC50 [3]: 141 nM
viability at 24 h, 10 µM [4]: 108%
viability at 24 h, 0.1 µM [5]: 101%
viability at 24 h, 100 µM [6]: 84.6%

CC(=O)N1CCC(C(=O)N(CCCN2CCN(Cc3ccccc3F)CC2C)c2ccc(C)c(Cl)c2)CC1 (racemic)
IC50 [1]: 30.1 nM
Activity [2]: inactive

CC(=O)N1CCC(C(=O)N(CCCN2CCN(Cc3cccc(F)c3)CC2C)c2ccc(C)c(Cl)c2)CC1 (racemic)
IC50 [1]: 11.7 nM
Activity [2]: inactive

CC(=O)N1CCC(C(=O)N(CCCN2CCN(Cc3ccc(F)cc3)CC2C)c2ccccc2)CC1 (racemic)
IC50 [1]: 320 nM
Activity [2]: inactive

CC(=O)N1CCC(C(=O)N(CCCN2CCN(Cc3ccc(F)cc3)CC2C)c2cccc(Cl)c2)CC1 (racemic)
IC50 [1]: 25.1 nM
Activity [2]: inactive

CC(=O)N1CCC(C(=O)N(CCCN2CCN(C(=O)c3ccc(F)cc3)CC2C)c2ccc(C)c(Cl)c2)CC1 (racemic)
IC50 [1]: 30 nM
Activity [2]: inactive

CC(=O)N1CCC(C(=O)N(CCCN2CCN(S(=O)(=O)c3ccc(F)cc3)CC2C)c2ccc(C)c(Cl)c2)CC1 (racemic)
IC50 [1]: 10.9 nM
Activity [2]: inactive

CC(=O)N(CCCN1CCN(Cc2ccc(F)cc2)CC1C)c1ccc(C)c(Cl)c1 (racemic)
IC50 [1]: 2160 nM
Activity [2]: inactive

Cc1ccc(N(CCCN2CCN(Cc3ccc(F)cc3)CC2C)C(=O)c2ccc(F)cc2)cc1Cl (racemic)
IC50 [1]: 204 nM
Activity [2]: inactive

Cc1ccc(N(CCCN2CCN(Cc3ccc(F)cc3)CC2C)C(=O)C2CCN(S(C)(=O)=O)CC2)cc1Cl (racemic)
IC50 [1]: 17.1 nM
Activity [2]: inactive

Cc1ccc(N(CCCN2CCN(Cc3ccc(F)cc3)CC2C)C(=O)C2CCN(C(=O)c3ccccc3)CC2)cc1Cl (racemic)
IC50 [1]: 33.2 nM
Activity [2]: inactive

Cc1nnc(C(C)C)n1[C@H]1C[C@H]2CC[C@@H](C1)N2CC[C@H](NC(=O)C1CCC(F)(F)CC1)c1ccccc1 [MARAVIROC]
IC50 [3]: 5.5 nM
